# Laboratory results: publication PMC10147382 (ACS chemical neuroscience, 2022)
# Where “and” joins values, the source holds several entries; their conditions need not be identical. Equal entries are not always repeated. Where two headings read alike, the source gives them in different places.
# Experiments:
# 5-HT2A receptor [1] = molecular target: T1, 5-HT2A receptor (Homo sapiens, UniProt P28223); assay: G protein; format: cell-based; conditions: for decrease in potency versus the alpha-methyl (DOx) counterpart: Gq dissociation (Gq versus G11 for Ariadne/DOM)
# Target sequence in this assay (P28223 whole entry): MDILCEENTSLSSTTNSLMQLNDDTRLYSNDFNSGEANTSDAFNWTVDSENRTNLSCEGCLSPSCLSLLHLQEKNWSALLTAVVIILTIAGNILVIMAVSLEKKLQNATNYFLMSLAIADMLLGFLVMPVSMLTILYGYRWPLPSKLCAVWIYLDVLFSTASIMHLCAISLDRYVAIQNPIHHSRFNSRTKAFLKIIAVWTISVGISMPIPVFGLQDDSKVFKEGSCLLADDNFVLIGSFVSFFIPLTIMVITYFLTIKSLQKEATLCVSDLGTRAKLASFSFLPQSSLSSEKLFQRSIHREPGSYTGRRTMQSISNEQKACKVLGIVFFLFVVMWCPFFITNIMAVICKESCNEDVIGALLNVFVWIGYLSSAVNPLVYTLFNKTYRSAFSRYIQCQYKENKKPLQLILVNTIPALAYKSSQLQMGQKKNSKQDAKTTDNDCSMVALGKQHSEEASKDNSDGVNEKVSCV
# 5-HT2B receptor [2] = molecular target: T2, 5-HT2B receptor (Homo sapiens, UniProt P41595); assay: G protein; format: cell-based
# mice [3] = assay: Head twitch response; format: in vivo, mouse; conditions: for HTR response: 15 min period
# 5-HT2A receptor [4] = molecular target: T1, 5-HT2A receptor; assay: β-arrestin2 recruitment BRET assay; format: cell-based; conditions: for efficacy: normalized to 5-HT
# Target sequence in this assay (P32121 whole entry): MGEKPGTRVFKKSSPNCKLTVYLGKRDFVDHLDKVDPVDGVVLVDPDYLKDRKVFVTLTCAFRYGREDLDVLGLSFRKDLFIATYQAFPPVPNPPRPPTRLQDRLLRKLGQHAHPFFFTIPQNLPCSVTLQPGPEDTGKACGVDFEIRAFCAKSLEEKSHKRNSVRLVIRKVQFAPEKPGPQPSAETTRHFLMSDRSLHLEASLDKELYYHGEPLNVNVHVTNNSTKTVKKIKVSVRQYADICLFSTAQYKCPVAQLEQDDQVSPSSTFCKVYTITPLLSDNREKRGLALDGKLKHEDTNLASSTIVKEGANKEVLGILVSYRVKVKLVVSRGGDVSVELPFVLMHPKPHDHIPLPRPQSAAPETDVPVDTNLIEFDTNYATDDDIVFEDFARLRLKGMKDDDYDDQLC
# Target sequence in this assay (P28223 whole entry): as the sequence (P28223 whole entry) above
# 5-HT2A receptors [5] = conditions: cited from earlier work
# 5-HT2A receptors [6] = conditions: cited from earlier work; remark: listed apart in the source
# 5-HT2A receptor [7] = molecular target: T1, 5-HT2A receptor; assay: Calcium flux assay; format: cell-based
# Method in brief: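 Flp-In 293 T-Rex cells stably carry tetracycline-inducible human 5-HT2A or 5-HT2C. Expression is induced with tetracycline (2 ug/mL) the day before, with about 7,500 cells/well in 1% dialyzed FBS. Cells are loaded with Fluo-4 Direct for 1 h at 37°C in HBSS/20 mM HEPES pH 7.4 with 2.5 mM probenecid, then held 15 min at RT. Fluorescence is read 10 s baseline, then 5-10 min after drug. Peak fold-over-basal or AUC is normalized to % 5-HT, with EC50/Emax from nonlinear regression.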
# Target sequence in this assay (P28223 whole entry): as above
# 5-HT2A receptor [8] = molecular target: T1, 5-HT2A receptor; assay: Radioligand displacement assay; format: binding; conditions: standard radioligand 125I-DOI
# Target sequence in this assay (P28223 whole entry): as above
# humans = conditions: cited from earlier work
# 5-HT2A receptor [9] = molecular target: T1, 5-HT2A receptor; assay: SafetyScreen44 broad screen; format: binding; conditions: 10 uM Ariadne; positive hit threshold
# Method in brief: (§1)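 Broad binding screen of 44 targets (GPCRs, nuclear receptors, ion channels, monoamine transporters, enzymes) with racemic test compound at 10 uM. Read-out is % displacement of each target's standard radioligand. A positive hit is defined as more than 50% displacement.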
# Target sequence in this assay (P28223 whole entry): as above
# 5-HT2B receptor [10] = molecular target: T2, 5-HT2B receptor; assay: SafetyScreen44 broad screen; format: binding; conditions: 10 uM Ariadne; positive hit threshold
# Method in brief: as §1
# [11] = molecular target: serotonin transporter (SERT) (Homo sapiens, UniProt P31645); assay: SafetyScreen44 broad screen; format: binding; conditions: 10 uM
# Method in brief: as §1
# [12] = molecular target: dopamine transporter (DAT) (Homo sapiens, UniProt Q01959); assay: SafetyScreen44 broad screen; format: binding; conditions: 10 uM
# Method in brief: as §1
# [13] = molecular target: norepinephrine transporter (NET) (Homo sapiens, UniProt P23975); assay: SafetyScreen44 broad screen; format: binding; conditions: 10 uM
# Method in brief: as §1
# 5-HT2C receptor = molecular target: T3, 5-HT2C receptor (Homo sapiens, UniProt P28335); assay: G protein; format: cell-based
# T3 sequence (P28335 33-458): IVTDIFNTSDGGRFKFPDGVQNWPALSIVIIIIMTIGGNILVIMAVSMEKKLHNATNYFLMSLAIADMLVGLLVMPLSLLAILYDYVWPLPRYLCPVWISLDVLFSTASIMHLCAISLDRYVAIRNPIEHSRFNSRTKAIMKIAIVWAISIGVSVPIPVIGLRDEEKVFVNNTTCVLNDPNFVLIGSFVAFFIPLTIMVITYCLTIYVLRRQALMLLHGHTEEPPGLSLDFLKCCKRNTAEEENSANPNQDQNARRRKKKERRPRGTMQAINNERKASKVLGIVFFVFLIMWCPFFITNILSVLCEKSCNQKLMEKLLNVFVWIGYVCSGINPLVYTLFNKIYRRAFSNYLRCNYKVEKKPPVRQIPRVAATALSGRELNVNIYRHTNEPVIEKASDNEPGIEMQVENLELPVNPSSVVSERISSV
# 5-HT1F receptor = 5-HT1F receptor (Homo sapiens, UniProt P30939); assay: 5-HTome G protein activation BRET screen; format: cell-based
# Method in brief: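 Human 5-HT receptors (12 in the panel) are tested by G protein-dissociation BRET2. Cells are reverse-transfected about 48 h before assay with receptor:Gα-Rluc8:Beta:GFP2-γ (TRUPATH) at 1:1:1:1 and plated in 1% dFBS. Drug is added in HBSS/20 mM HEPES pH 7.4 with 0.3% BSA and 0.03% ascorbic acid, then incubated 60 min at 37°C. Coelenterazine 400a is 5 uM final. The 510/400 ratio is normalized to % positive control, with EC50/Emax from log(agonist) vs response. Three independent experiments in triplicate.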
# dopamine 1 receptor = dopamine 1 receptor (Homo sapiens, UniProt P21728); assay: Activity at other aminergic receptors
# dopamine 2 receptor = dopamine 2 receptor (Homo sapiens, UniProt P14416); assay: Activity at other aminergic receptors
# adrenergic receptors = assay: Activity at other aminergic receptors; conditions: no/low activity
# [14] = Brain and plasma pharmacokinetic evaluation; format: in vivo, mouse; conditions: brain and plasma PK
# cats = conditions: in comparison to (R)-DOM ref 10; cited from earlier work
# rats [15] = conditions: cited from earlier work
# rats [16] = conditions: cited from earlier work; remark: listed apart in the source
# rat smooth muscle = conditions: compared to serotonin and (R)-DOM ref 11; cited from earlier work
# mice [17] = assay: Open field test; format: in vivo, mouse; conditions: mouse, in vivo
# mice [18] = conditions: cited from earlier work
# 5-HT2C receptors = conditions: cited from earlier work
# [19] = phosphoinositide turnover ref 40
# T2 sequence (P41595 whole entry): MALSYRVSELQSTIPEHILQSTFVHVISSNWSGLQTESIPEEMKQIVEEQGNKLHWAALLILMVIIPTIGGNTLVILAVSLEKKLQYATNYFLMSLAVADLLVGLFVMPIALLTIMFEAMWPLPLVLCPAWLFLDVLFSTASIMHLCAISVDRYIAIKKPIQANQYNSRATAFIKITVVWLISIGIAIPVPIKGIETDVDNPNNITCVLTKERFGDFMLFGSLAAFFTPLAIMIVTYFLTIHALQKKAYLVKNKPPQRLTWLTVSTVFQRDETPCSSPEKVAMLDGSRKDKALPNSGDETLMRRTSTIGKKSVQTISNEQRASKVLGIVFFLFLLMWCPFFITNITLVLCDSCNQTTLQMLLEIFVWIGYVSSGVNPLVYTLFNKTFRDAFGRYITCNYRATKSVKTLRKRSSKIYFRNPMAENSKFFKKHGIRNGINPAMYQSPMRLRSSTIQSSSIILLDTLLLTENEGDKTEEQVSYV
# Chain of norepinephrine transporter (NET) (P23975 whole entry): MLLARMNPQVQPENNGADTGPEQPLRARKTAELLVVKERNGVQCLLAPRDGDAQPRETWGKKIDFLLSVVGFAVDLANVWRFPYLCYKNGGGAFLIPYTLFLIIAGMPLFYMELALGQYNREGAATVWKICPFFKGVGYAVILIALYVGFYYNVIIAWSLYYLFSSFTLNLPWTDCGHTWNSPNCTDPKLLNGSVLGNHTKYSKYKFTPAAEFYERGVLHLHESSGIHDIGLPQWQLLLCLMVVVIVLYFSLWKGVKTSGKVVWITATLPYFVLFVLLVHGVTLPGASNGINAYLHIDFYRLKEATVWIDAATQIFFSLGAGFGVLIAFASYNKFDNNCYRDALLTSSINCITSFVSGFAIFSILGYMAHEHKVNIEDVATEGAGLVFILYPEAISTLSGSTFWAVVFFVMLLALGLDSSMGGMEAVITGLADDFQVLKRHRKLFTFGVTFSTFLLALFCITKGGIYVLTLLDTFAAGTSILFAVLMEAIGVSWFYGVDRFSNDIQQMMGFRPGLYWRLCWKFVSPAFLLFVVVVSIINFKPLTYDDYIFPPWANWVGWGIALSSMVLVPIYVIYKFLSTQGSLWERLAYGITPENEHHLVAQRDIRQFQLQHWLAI
# Chain of 5-HT1F receptor (P30939 whole entry): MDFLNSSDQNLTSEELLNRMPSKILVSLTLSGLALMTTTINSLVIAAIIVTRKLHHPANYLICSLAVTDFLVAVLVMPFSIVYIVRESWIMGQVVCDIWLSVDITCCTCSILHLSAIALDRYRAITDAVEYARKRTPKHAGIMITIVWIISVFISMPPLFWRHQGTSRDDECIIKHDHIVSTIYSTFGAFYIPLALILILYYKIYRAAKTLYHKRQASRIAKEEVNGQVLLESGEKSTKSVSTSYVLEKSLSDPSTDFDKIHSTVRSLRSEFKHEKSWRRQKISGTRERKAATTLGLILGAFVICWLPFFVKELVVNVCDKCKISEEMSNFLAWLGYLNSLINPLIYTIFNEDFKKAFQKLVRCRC
# Chain of serotonin transporter (SERT) (P31645 whole entry): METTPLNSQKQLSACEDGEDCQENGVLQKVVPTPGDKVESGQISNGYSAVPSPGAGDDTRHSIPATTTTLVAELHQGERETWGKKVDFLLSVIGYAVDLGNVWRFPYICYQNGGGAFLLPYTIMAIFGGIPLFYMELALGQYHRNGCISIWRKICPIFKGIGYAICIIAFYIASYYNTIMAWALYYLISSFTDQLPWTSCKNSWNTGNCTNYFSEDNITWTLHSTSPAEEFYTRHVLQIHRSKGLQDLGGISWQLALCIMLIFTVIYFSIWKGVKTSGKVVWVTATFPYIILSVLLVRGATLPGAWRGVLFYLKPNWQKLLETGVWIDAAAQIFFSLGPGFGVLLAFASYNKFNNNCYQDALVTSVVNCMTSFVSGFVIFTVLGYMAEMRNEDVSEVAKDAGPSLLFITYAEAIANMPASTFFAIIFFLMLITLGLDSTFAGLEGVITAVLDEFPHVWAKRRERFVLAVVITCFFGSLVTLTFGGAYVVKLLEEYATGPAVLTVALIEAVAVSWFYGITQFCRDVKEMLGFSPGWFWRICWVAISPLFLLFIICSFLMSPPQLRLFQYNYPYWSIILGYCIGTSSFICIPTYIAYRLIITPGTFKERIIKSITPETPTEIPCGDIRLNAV
# Chain of dopamine 1 receptor (P21728 whole entry): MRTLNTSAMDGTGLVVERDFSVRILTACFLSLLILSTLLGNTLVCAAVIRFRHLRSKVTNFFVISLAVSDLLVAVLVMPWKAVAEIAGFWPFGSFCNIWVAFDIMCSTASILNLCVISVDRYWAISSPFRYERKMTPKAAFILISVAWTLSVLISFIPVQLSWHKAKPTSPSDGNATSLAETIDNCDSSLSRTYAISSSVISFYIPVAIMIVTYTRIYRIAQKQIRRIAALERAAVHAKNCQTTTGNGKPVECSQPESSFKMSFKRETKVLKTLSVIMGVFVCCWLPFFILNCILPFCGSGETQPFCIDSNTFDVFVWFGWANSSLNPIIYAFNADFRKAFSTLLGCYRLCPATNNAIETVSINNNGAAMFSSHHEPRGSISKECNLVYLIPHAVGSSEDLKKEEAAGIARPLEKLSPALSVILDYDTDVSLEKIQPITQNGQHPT
# Chain of dopamine 2 receptor (P14416 whole entry): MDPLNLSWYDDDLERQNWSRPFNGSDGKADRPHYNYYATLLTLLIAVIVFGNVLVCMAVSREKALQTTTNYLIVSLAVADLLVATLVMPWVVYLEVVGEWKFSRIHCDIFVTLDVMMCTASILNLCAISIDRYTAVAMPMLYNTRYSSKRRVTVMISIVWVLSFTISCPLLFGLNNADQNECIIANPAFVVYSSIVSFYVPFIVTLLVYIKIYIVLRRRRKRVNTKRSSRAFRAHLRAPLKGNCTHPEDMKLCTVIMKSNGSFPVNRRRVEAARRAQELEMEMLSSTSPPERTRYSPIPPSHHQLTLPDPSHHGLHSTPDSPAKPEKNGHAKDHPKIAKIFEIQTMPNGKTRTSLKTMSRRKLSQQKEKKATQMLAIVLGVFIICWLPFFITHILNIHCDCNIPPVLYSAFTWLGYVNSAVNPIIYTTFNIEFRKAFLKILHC
structure (smiles),measurement,setting,value
CCC(N)Cc1cc(OC)c(COC)cc1OC (stereo not shown) [4C-MOM],less potent at 5-HT2A compared to Ariadne,5-HT2A receptor [1]; Gq dissociation,approximately 2 fold
same,potency at 5-HT2B compared to Ariadne,5-HT2B receptor [2]; Gq dissociation,twice as potent
same,HTR response,mice [3]; s.c.,only residual HTR
CCCc1cc(OC)c(CC(N)CC)cc1OC (stereo not shown) [4C-Pr],loss in efficacy versus the alpha-methyl (DOx) counterpart,5-HT2A receptor [1]; Gq dissociation,15%
same,decrease in potency versus the alpha-methyl (DOx) counterpart,5-HT2A receptor [1],20-30 fold
same,decrease in potency versus the alpha-methyl (DOx) counterpart,5-HT2A receptor [4],10 fold
same,drop in efficacy versus the alpha-methyl (DOx) counterpart,5-HT2A receptor [4],15%
CCC(N)Cc1cc(OC)c(C(F)(F)F)cc1OC (stereo not shown) [4C-TFM],"HTR after pretreatment with 5-HT2A antagonist MDL100,907 (volinanserin)",mice [3]; MDL100907 0.01 and 0.032 mg/kg ip 15 min prior,completely inhibited
CCCC(N)Cc1cc(OC)c(C)cc1OC (stereo not shown) [5C-D],decrease in potency relative to Ariadne,5-HT2A receptor [1]; Figure 3D signaling assays,~ 2 fold
same,drop in efficacy relative to Ariadne,5-HT2A receptor [1]; Figure 3D signaling assays,~ 15%
same,HTR response,mice [3]; s.c.,indistinguishable from vehicle
"CCN(CC)CCc1c[nH]c2cc(F)ccc12 [6F-DET, 6-fluoro-diethyltryptamine]",Emax,5-HT2A receptors [5]; [19],63%
same,drop in efficacy versus DET,5-HT2A receptors [5]; [19],20%
same,weaker signaling potency (EC50 values) versus DET,5-HT2A receptors [5]; [19],6 fold
same,"affinity for 5-HT2A receptors, DET versus 6F-DET",5-HT2A receptors [6],nearly identical affinity
CC[C@H](N)Cc1cc(OC)c(C)cc1OC [(S)-Ariadne],EC50,5-HT2A receptor [7]; read-out: EC50 (calcium flux),132 nM
same,Emax (calcium flux),5-HT2A receptor [7]; relative to 5-HT,63%
same,Ki,5-HT2A receptor [8],220 nM
CCC(N)Cc1cc(OC)c(C)cc1OC.Cl (stereo not shown) [Ariadne hydrochloride],subjective effect (online experience report),"humans; 50 mg oral plus 25 mg at 90 min, person 77 kg ref 35",MDMA-like effect but no psychedelic effects
"CCC(N)Cc1cc(OC)c(C)cc1OC (stereo not shown) [Ariadne, 2-amino-1-(2,5-dimethoxy-4-methylphenyl)-butane]",displacement of standard radioligands,5-HT2A receptor [9],more than 50%
same,displacement of standard radioligands,5-HT2B receptor [10],more than 50%
same,activity at SERT,[11],essentially no activity
same,activity at DAT,[12],essentially no activity
same,activity at NET,[13],essentially no activity
same,Emax,5-HT2A receptor [1],> 70%
same,decrease in potency versus the alpha-methyl (DOx) counterpart,5-HT2A receptor [1],4-to-6 fold and 6 fold
same,Emax,5-HT2A receptor [1]; read-out: Emax (Gq),80%
same,Emax,5-HT2B receptor [2],> 70%
same,Emax,5-HT2C receptor,> 70%
same,selectivity of 5-HT2 agonism over 5-HT1F,5-HT1F receptor,0.5-1 log
same,EC50,dopamine 1 receptor,> 10000 nM
same,EC50,dopamine 2 receptor,> 10000 nM
same,EC50,adrenergic receptors,> 10000 nM
same,decrease in potency versus the alpha-methyl (DOx) counterpart,5-HT2A receptor [4],~ 4.5 fold
same,efficacy,5-HT2A receptor [4],83%
same,decrease in HTR count per 15 min compared to racemic DOPR,mice [3]; s.c.,> 3 fold
same,dose of peak (maximum) HTR,mice [3]; s.c.,10 mg/kg
same,brain penetration,[14],high brain penetration
same,hallucinogenic / psychoactive effect,humans; 32 mg p.o. ref 6,no hallucinogenic effect but a mild threshold psychoactive effect
same,subjective effect (online experience report),"humans; 75 mg orally, male ref 36","mild MDMA-like effects, but no obvious hallucinogenic effect"
same,subjective effect (online experience report),"humans; 125 mg orally, female ref 37",unique hybrid between MDMA-like and DOX/psychedelic-like activity
same,dose leading to discernable psychoactive effects,humans; aggregate of human data,> 50 mg
same,dose up to which no hallucinogenic effects were observed,humans; aggregate of human data,100 to 300 mg
same,combined score of DOM-like behavioral features,cats,low combined score of DOM-like behavioral features
same,substitution in LSD trained animals,rats [15],substituted responding in LSD trained animals
same,substitution for MDMA stimulus,rats [16],full substitution for MDMA stimulus
same,serotonergic-like spasmogenic effect,rat smooth muscle,weak serotonergic-like effect
"CCN(CC)CCc1c[nH]c2ccccc12 [DET, diethyltryptamine]",Emax,5-HT2A receptors [5]; [19],82%
same,"affinity for 5-HT2A receptors, DET versus 6F-DET",5-HT2A receptors [6],nearly identical affinity
"COc1cc(CC(C)N)c(OC)cc1I (stereo not shown) [DOI, reference compound]",increase in Gq dissociation potency compared to DOM,5-HT2A receptor [1]; Gq dissociation,20- to 30 fold
"COc1cc(CC(C)N)c(OC)cc1C (stereo not shown) [DOM, 2,5-dimethoxy-4-methyl-amphetamine, reference compound]",Emax,5-HT2A receptor [1]; read-out: Emax (Gq),96%
same,efficacy,5-HT2A receptor [4],103%
same,dose producing classic hallucinogen effects,humans,> 3 mg
same,"dose producing detectable psychoactive, sub-hallucinogenic effects",humans,1 to 3 mg
same,potency relative to mescaline in humans,humans; per oral administration ref 6,approximately 100 times
"CCCc1cc(OC)c(CC(C)N)cc1OC (stereo not shown) [DOPR, reference compound]",increase in Gq dissociation potency compared to DOM,5-HT2A receptor [1]; Gq dissociation,20- to 30 fold
same,dose of peak (maximum) HTR,mice [3]; s.c.,1 mg/kg
same,time to maximum HTR frequency post-drug administration,mice [3]; s.c.,10 min
same,time in the center of the arena,mice [17],trend for spending less time in the center of the arena
CCC(N)Cc1cc(OC)c(I)cc1OC (stereo not shown) [iodo-Ariadne],increase in potency compared to Ariadne,5-HT2A receptor [1]; Gq dissociation,> 10 fold
same,loss in efficacy versus the alpha-methyl (DOx) counterpart,5-HT2A receptor [1]; Gq dissociation,10%
same,decrease in potency versus the alpha-methyl (DOx) counterpart,5-HT2A receptor [1],10 fold
same,EC50,"5-HT2A receptor [1]; read-out: EC50 (Gq), Gq dissociation BRET",16 nM
same,decrease in potency versus the alpha-methyl (DOx) counterpart,5-HT2A receptor [4],5 fold
same,drop in efficacy versus the alpha-methyl (DOx) counterpart,5-HT2A receptor [4],20%
CN(C)CCc1c[nH]c2cccc(O)c12 [psilocin],HTR counts,mice [18],15-25 HTR events per 15 min
same,greater signaling potency in comparison to 6F-DET,5-HT2A receptors [5],15 fold
same,signaling efficacy,5-HT2A receptors [5]; depending on the specific readout,50-70%
same,greater affinity in comparison to 6F-DET,5-HT2C receptors,10 fold
CN(C)CCc1c[nH]c2cccc(OP(=O)(O)O)c12 [psilocybin],HTR counts,mice [18],15-25 HTR events per 15 min
